# Screening results deposited in PubChem BioAssay by The Scripps Research Institute Molecular Screening Center.
# CHO parental Ca – signal in parental CHO cells, OX1R antagonist counter-screen; 330,000 tested, 0.63% active; parental CHO-K1, ATP-induced calcium, Fluo-8 fluorescence; inhibition, % at 5.6 µM;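 active = inhibition above that plate's mean sample inhibition plus 3 SD, cut at about 26% in these data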
#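 Test system: parental CHO cells; detection: calcium-sensitive Fluo-8 fluorescence; evaluation: percent inhibition of calcium signal; also added: ATP as calcium-mobilizing challenge; repeats: one well per compound; control set: ATP-challenged DMSO wells low, unchallenged DMSO wells high; compound: single nominal dose of 5.6 µM per compound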
# OX1R antag-1 – human HCRTR1 antagonism | O43613 | CHO/OX1R cells, Fluo-8 calcium fluorescence, orexin A | inhibition, % at 5 µM | 330,000 tested, 0.43% active | AID 434989;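 active = inhibition above its plate's threshold, mean inhibition of all tested compounds on the plate plus 3 SD, cut at about 37% in these data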
# GalR3 antag – blocks the human galanin receptor 3; O60755; HEK293 GalR3-CNG cAMP membrane potential fluorescence; galR3 body fused to GalR1 C-terminus; inhibition, % at 3 µM; 360,000 tested, 0.44% active; AID 651719;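 active = inhibition above the screen-wide average plus 3 SD, cut at about 13% in these data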;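 also: forskolin and galanin both at EC90 stimulate the cells; cAMP rise reported by CNG channel membrane potential dye signal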
# GPR7 antag – antagonists of human GPR7 (neuropeptides B/W receptor 1) | GPR7-expressing cells, fluorescence antagonist assay | AID 1861 | 290,000 tested, 1.1% active | inhibition, % at 4.4 µM; in the data active = inhibition above about 16%, passing the limit was not always enough;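 also: cells stimulated with the agonist NPW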
# Target sequence (P48145 whole entry, looked up): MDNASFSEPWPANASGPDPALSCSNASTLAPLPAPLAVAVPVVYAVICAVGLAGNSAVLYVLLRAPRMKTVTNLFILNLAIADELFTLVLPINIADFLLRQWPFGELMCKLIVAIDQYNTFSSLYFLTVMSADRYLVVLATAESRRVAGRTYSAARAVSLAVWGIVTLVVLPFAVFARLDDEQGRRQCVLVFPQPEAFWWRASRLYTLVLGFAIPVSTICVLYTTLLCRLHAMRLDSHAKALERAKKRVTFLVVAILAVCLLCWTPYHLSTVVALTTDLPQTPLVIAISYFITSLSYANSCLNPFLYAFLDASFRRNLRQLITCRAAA
# OX1R antag-2 – OX1R (human) antagonism | inhibition, % at 6.6 µM | 330,000 tested, 1.8% active | OX1R-expressing cells, FRET antagonist read-out | O43613; in the data active = inhibition mostly above about 38%, no sharp cut-off; inactive = mostly below about 40%
# OX1R Fluo8 conf – OX1R (human) antagonism, confirmed. shares compounds with OX1R antag-1. CHO/OX1R cells, orexin A calcium Fluo-8 fluorescence. inhibition, % at 5 µM. 1,100 tested, 38% active; in the data active = inhibition above about 29%
# CHO Ca triplic – counter-screen for OX1R antagonists: effect in parental CHO cells; shares compounds with OX1R antag-1; parental CHO-K1, ATP-induced calcium, Fluo-8 fluorescence; inhibition, % at 5.6 µM; 1,100 tested, 9.3% active;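 active = inhibition above a per-plate limit, the mean inhibition of that plate's test compounds plus 3 SD, cut at about 25% in these data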
# OX1R HTRF conf – OX1R (human) antagonism, HTRF confirmed | 1,800 tested, 49% active | OX1R-expressing cells, HTRF antagonist assay | inhibition, % at 6.6 µM | shares compounds with OX1R antag-2 | AID 492964; in the data active = inhibition above about 55%;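 also: CHO cells expressing OX1R stimulated with orexin A at about EC80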
# CHO-K1 HTRF – signal in parental CHO-K1 cells, OX1R antagonist counter-screen; shares compounds with OX1R antag-2; HTRF counterscreen; inhibition, % at 6.6 µM; 1,800 tested, 48% active; in the data active = inhibition above about 17%
# A number is an active result; – = inactive; · = not tested or not shown. An excerpt weighted towards active compounds, which were near 3.1% of everything screened.
SMILES,CHO parental Ca,OX1R antag-1,GalR3 antag,GPR7 antag,OX1R antag-2,OX1R Fluo8 conf,CHO Ca triplic,OX1R HTRF conf,CHO-K1 HTRF
Cc1ccc2c(c1)Cc1nc3ccccc3nc1-2,–,–,–,–,87,33,–,90,–
Cc1cc(C)c2nc(NC(=O)CN3C(=O)NC4(CCCC4)C3=O)sc2c1,–,–,–,·,69,–,–,–,–
O=C(CN1C(=O)/C(=C/c2ccc(C(F)(F)F)cc2)Sc2ccccc21)NCCCN1CCOCC1,–,–,–,–,–,·,·,·,·
CN(CC(=O)Nc1ccccc1Br)C(=O)c1ccccc1-c1nc2ccccc2s1,–,–,–,–,84,·,·,71,–
N#Cc1ccccc1OCC(=O)Nc1cccc(S(=O)(=O)N2CCCCCC2)c1,–,–,–,·,–,–,–,·,·
COc1cccc(C(=O)Nc2nnc(S(=O)(=O)Nc3cccc(C)c3)s2)c1,–,–,·,–,89,41,–,75,–
Fc1ccc2nc3[nH]c4ccccc4c3nc2c1,–,–,–,–,98,–,–,64,–
COc1ccc(-c2nc(/C=C3\C(C)=Nc4ccccc43)c(O)o2)cc1,–,–,–,–,–,–,–,·,·
Cc1nnc(SCC(=O)Nc2sc3c(c2C#N)CCCC3)[nH]c1=O,–,–,–,–,–,·,·,·,·
Cc1cccc(OCCSc2nc3ccccc3n2CCC(=O)O)c1,–,–,–,–,97,35,–,83,–
O=C(Nc1sc2c(c1C(=O)NCC1CCCO1)CCCC2)c1cccs1 (stereo not drawn),–,48,–,–,40,–,–,–,–
Cc1ccc([C@@H]2CC=C(C(=O)O)[C@H](c3cccc(Cl)c3)N2S(=O)(=O)c2ccccc2C)cc1,–,81,–,·,86,48,–,89,–
COC(=O)[C@]12C[C@H](CC(=O)NCCC(C)C)C(=O)N(Cc3ccc4c(c3)OCO4)C1=C[C@H](C(C)(C)C)O[C@@H]2C,·,·,–,·,·,·,·,·,·
Nc1nc(CSc2nnnn2-c2ccccc2)nc(N2CCCc3ccccc32)n1,–,65,–,–,83,30,–,–,–
O=C(NC1CC2CCCC(C1)N2C(=O)Nc1ccc(Cl)c(C(F)(F)F)c1)C1CC1 (stereo not drawn),–,–,–,–,–,·,·,·,·
Cc1cc(C)c2oc(C(=O)N(Cc3ccccc3)C3CCS(=O)(=O)C3)cc(=O)c2c1 (stereo not drawn),–,–,–,–,–,·,·,·,·
C/C(=N/NC(=O)c1ccncc1)c1cc2ccc(O)cc2oc1=O,–,–,–,–,–,66,54,·,·
CCCCOc1ccc(S(=O)(=O)NC(=O)C2(C)CCN2C(=O)Cc2cccs2)cc1 (stereo not drawn),·,·,–,·,·,·,·,·,·
CCOc1ccc(Oc2ccc(NS(=O)(=O)c3ccc(CCC(=O)O)cc3)cc2)cc1,·,·,–,·,·,·,·,·,·
O=C(Nc1cccc(F)c1)C1CCCN1S(=O)(=O)c1cccc2cccnc12 (stereo not drawn),–,–,–,–,71,31,–,89,–
N#CCc1ccc(NC(=O)Nc2cccc(Cl)c2)cc1,–,–,–,–,–,–,34,·,·
S=c1[nH]nc(-c2cc(-c3ccccc3)n[nH]2)n1/N=C/c1cccs1,–,53,–,–,88,–,–,62,–
COc1ccc(/C=N/NC(=O)c2nnn(-c3nonc3N)c2CN(C)c2ccccc2)cc1,–,44,–,–,50,31,–,83,–
COc1cc(C(=O)NCCCN(C)C)ccc1OCC(=O)Nc1cccc(C(F)(F)F)c1,–,–,–,–,–,·,·,·,·
